Laboratory results from publication PMC2223364 (The Journal of General Physiology, 1999).
Where “and” joins values, the source holds several entries; their conditions need not be identical. Equal entries are not always repeated. Where two headings read alike, the source gives them in different places. Ends that are not written are not given here.

What was measured:
[1] = tested on: maxi-KCa channel (external TEA site); assay: Fast block by external TEA in absence and presence of internal DTX-I; type: biochemical, rat; settings: 460 nM DTX-I; P = 0.1
Method in brief: (§1)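 Single rat skeletal muscle maxi-KCa channels were taken from plasma membrane vesicles and fused into planar bilayers of 80% POPE/20% POPC. Recordings used symmetrical 50 mM KCl and 10 mM MOPS-KOH, pH 7.4. Internal CaCl2 was 200 μM, raised to 500 μM in some experiments to keep open probability >0.9. Holding was +30 mV at 20–23°C, with Ag/AgCl electrodes and agar-KCl bridges.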

[2] = target: rat muscle maxi-KCa channel, internal pore (Rattus norvegicus, UniProt Q62976); assay: Single-channel block by ball peptide homologue; type: biochemical; settings: for Kd: BP alone, +30 mV, 50 mM KCl, pH 7.4
Chain of rat muscle maxi-KCa channel, internal pore (Q62976 whole entry): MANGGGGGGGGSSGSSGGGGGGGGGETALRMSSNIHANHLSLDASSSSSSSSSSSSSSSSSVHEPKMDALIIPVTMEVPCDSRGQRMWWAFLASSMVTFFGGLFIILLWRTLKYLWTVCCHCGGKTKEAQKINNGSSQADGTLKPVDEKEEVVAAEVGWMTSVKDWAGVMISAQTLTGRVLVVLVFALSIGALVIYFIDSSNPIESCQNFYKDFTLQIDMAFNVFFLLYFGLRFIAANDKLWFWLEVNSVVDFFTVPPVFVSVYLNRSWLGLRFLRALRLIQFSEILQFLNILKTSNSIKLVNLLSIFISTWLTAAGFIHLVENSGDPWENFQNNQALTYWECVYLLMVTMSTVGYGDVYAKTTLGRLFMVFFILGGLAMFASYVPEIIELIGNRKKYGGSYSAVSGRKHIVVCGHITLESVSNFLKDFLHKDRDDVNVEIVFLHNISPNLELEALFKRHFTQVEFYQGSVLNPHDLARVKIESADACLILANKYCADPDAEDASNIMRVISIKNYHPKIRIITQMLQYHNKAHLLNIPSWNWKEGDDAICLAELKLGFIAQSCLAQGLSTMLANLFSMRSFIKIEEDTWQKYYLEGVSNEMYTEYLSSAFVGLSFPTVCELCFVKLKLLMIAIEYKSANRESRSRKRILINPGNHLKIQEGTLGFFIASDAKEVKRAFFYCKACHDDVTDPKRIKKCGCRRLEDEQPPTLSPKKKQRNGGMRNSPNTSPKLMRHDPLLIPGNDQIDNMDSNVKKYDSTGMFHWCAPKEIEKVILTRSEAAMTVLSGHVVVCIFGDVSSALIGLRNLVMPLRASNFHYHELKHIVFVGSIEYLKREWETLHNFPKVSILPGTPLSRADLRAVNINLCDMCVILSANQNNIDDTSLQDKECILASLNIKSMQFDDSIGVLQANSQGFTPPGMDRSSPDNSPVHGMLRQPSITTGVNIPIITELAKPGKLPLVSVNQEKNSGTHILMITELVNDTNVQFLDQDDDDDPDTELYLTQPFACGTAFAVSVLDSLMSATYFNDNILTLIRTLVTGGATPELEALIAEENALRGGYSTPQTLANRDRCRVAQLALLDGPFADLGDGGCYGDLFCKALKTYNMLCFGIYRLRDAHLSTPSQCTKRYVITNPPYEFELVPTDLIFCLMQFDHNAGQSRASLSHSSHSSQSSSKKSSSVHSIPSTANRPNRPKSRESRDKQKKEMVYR
Method in brief: as §1

[3] = tested on: maxi-KCa channels; settings: cited from earlier work
[4] = target: rat muscle maxi-KCa channel, intracellular sites (Rattus norvegicus, UniProt Q62976); assay: Ligand interaction of BP and DTX-I on single maxi-KCa channels, planar bilayer; type: biochemical
Chain of rat muscle maxi-KCa channel, intracellular sites (Q62976 whole entry): as above
Method in brief: as §1

[5] = tested on: cyclic nucleotide–gated channels; settings: ref Kramer et al., 1994; cited from earlier work
[6] = tested on: serine proteinases (chymotrypsin/trypsin family); settings: BPTI and related Kunitz molecules; ref Dufton, 1985; Capasso et al., 1997; cited from earlier work
[7] = tested on: rat muscle maxi-KCa channel (large conductance Ca^2+-activated K^+ channel), intracellular site; assay: Ligand interaction of BPTI and DTX-I on single maxi-KCa channels, planar bilayer; type: biochemical
Method in brief: as §1

[8] = tested on: rat muscle maxi-KCa channel (large conductance Ca^2+-activated K^+ channel), intracellular site; assay: Single-channel substate kinetics of one Kunitz inhibitor; type: biochemical
Method in brief: as §1

[9] = tested on: maxi-KCa channel (external ChTX site); assay: Slow block by external charybdotoxin in absence and presence of internal DTX-I; type: biochemical, rat
[10] = read-out: Kd (studied alone), abstract, one-site binding kinetics, unoccupied channel

CC[N+](CC)(CC)CC [TEA, tetraethylammonium]
binding interaction of external TEA with internal DTX-I [1]: no detectable binding interaction | effect of internal TEA on BP association ([2]; data not shown): decreases the association rate of BP homologue in a competitive fashion | effect of BPTI or DTX-I on blocking affinity of internal blocker ([3]; Ba^2+ with BPTI, internal TEA with DTX-I, ref Lucchesi and Moczydlowski, 1991): not significantly affected | inhibition of ball peptide block by TEA ([3]; ref Toro et al., 1992): inhibits ball peptide block of the maxi-KCa channel in a strictly competitive fashion

MAAVAVLYVLGKKRQHRKKQ [BP]
Kd ([2]; equilibrium dissociation constant B1 = b−1/b1 (BP from BBP), unoccupied channel, kinetic ratio): 7.16 nM | Kd ([2]; equilibrium dissociation constant B1 from PU vs [BP] (Eq. 15), 4.5–6.5 h data pooled from three to seven single channels): 8.85 nM | kon ([2]; pH 7.4, read-out: bimolecular association rate constant b1 (BP to U)): 8.17e+07 M⁻¹ s⁻¹ | koff ([2]; pH 7.4, read-out: dissociation rate constant b−1 (BP from BBP)): 0.585 s⁻¹ | Kd [4]: 57 nM | kon ([4]; pH 7.4, read-out: association rate constant b2 (BP to SDTX)): 1.85e+06 M⁻¹ s⁻¹ | koff ([4]; read-out: dissociation rate constant b−2 (BP from BBP/DTX)): 0.105 s⁻¹

Shaker ball peptide: 20-residue NH2 terminus of the Shaker K^+ channel of Drosophila that mediates rapid inactivation (MAAVAVLYVLGKKRQHRKKQ)
block of cyclic nucleotide–gated channels [5]: blocks other types of ion channels | block of maxi-KCa channels ([3]; ref Foster et al., 1992, Toro et al.): known to block maxi-KCa channels by a pore-occlusion mechanism

bovine pancreatic trypsin inhibitor [BPTI]
inhibition of chymotrypsin/trypsin family serine proteinases [6]: potent inhibitors | relief of the DTX substate ([7]; 8 μM BPTI, 460 nM DTX-I): ~30% | slope of τBURST vs [BPTI] ([7]; BPTI titration at 460 nM DTX-I, measured): 3.25 s/µM | KApp for relief of normalized DTX-substate probability, best fit to Eq. 10 ([7]; BPTI titration, 460 nM DTX-I): 17.8 µM and 17.8 ± 1.7 µM | decrease of BPTI affinity when DTX-I is bound (K2/K1) ([7]; DTX-occupied vs unoccupied channel): 11.7 fold and 11.7 ± 2.1 fold and ~11 fold | increase in mean τS-DTX ([7]; over 0–8 μM BPTI at 460 nM DTX-I): 47% | Kd ([7]; read-out: Kd of BPTI when DTX-I is bound, abstract, DTX-occupied channel): 17500 nM | probability of the channel residing in the fully open conductance state ([8]; 8 μM internal BPTI (1.0 at 0 μM), +30 mV): ~0.15 | mean lifetime of BPTI-induced substate (τS) ([8]; BPTI alone, internal, 1-8 μM, +30 mV, symmetrical 50 mM KCl, 10 mM MOPS-KOH pH 7.4, 200 μM internal Ca2+, 20–23°C, mean of four τS means, single-exponential): ~0.41 s and 0.411 ± 0.022 s | apparent association rate constant 4k1 ([8]; BPTI alone, internal, fit of τU to Eq. 2, +30 mV, 50 mM KCl, pH 7.4): 1.63 ± 0.07 × 10^6 s^−1M^−1 | dissociation rate constant k−1 ([8]; BPTI alone, internal, from τS (Eq. 1), ±SEM, +30 mV, 50 mM KCl, pH 7.4): 2.43 ± 0.13 s⁻¹ | equilibrium dissociation constant K1 (kinetic ratio k−1/4k1) ([8]; BPTI, unoccupied channel, +30 mV, 50 mM KCl, pH 7.4): 1.49 ± 0.10 µM and 1.49 µM | Hill coefficient n ([8]; fit of PU vs [BPTI]): 1.0 | substate current level ([8]; ligand alone, internal, +30 mV): ~27 % of unitary current | Kd [8, 10]: 1490 nM | binding kinetics when studied alone ([8]; words): one-site binding kinetics

charybdotoxin [ChTX]
binding interaction of external ChTX with internal DTX-I ([9]; 460 nM internal DTX-I): no detectable binding interaction | koff of ChTX, presence of DTX-I ([9]; 460 nM internal DTX-I, +30 mV): 0.0350 ± 0.0003 s⁻¹ | kon of ChTX, presence of DTX-I ([9]; 460 nM internal DTX-I, +30 mV): 2.89 ± 0.51 × 10^7 s^−1M^−1 | koff of ChTX, absence of DTX-I ([9]; external ChTX (10 nM), +30 mV): 0.0369 ± 0.0004 s⁻¹ | kon of ChTX, absence of DTX-I ([9]; external ChTX (10 nM), +30 mV): 2.77 ± 0.42 × 10^7 s^−1M^−1 | Kd ([9]; read-out: Kd of ChTX (koff/kon), absence of DTX-I, external ChTX (10 nM), +30 mV): 1.33 ± 0.2 nM

dendrotoxin I (QPLRKLCILHRNPGRCYQKIPAFYYNQKKKQCEGFTWSGCGGNSNRFKTIEECRRTCIRK; ends and bridges not checked; cysteine pairing not given here; UniProt P00979 1-60, looked up) [DTX-I]
Kd ([7]; read-out: equilibrium dissociation constant J2, DTX-I binding to BPTI-occupied channel, from slope of τBURST vs [BPTI], Eq. 7, 460 nM DTX-I, +30 mV, 50 mM KCl, pH 7.4): 178 nM | Kd [8, 10]: 16.5 nM | Kd ([8]; read-out: equilibrium dissociation constant J1 = j−1/4j1 (DTX-I from SDTX), DTX-I, unoccupied channel, +30 mV, 50 mM KCl, pH 7.4): 16.5 nM | Kd ([4]; read-out: equilibrium dissociation constant J3 (DTX-I from BBP/DTX), DTX-I binding to BP-blocked state, from τBP, Eq. 19, +30 mV, 50 mM KCl, pH 7.4): 139 nM
